From publication PMC10839117 (Cell chemical biology, 2023)
“Also recorded” adds a separate entry of the source. Values belong to the molecule of their own block, whether it stands above or below them. Primed or numbered codes have the meaning given here. Where no end group is shown, it is not given here. [ ]: non-standard residue; d: D form. two‑PEG linker = not defined here; YHJ1039 = not defined here; PEG2′ = two-PEG linker

Legend:
[1] = target: WEE1-nanoluciferase fusion protein (Homo sapiens, UniProt P30291); assay: WEE1 cellular engagement assay; assay type: cell-based; settings: nano-BRET, HEK-293T cells, one hour
Chain of WEE1-nanoluciferase fusion protein (P30291 whole entry, the tested form may be a part): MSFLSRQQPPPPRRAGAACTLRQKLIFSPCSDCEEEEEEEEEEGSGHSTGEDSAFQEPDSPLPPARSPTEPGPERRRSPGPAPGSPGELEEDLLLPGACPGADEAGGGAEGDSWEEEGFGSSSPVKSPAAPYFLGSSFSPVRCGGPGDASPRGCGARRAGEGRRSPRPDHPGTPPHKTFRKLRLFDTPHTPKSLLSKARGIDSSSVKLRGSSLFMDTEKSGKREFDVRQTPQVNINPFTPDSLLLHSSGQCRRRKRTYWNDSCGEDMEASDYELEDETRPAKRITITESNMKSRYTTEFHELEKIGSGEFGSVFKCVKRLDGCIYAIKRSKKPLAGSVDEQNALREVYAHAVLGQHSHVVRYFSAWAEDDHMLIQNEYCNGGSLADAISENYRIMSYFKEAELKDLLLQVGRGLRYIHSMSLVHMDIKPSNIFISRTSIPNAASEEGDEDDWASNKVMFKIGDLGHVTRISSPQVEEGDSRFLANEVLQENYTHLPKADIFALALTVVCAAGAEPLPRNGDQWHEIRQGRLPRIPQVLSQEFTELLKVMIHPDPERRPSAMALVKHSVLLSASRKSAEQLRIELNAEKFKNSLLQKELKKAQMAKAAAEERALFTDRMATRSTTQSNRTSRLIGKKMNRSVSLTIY
Method in brief: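 HEK-293T cells were transiently transfected with a WEE1-nanoluciferase plasmid. The next day they were replated at 8,000 cells/well in phenol red-free DMEM with 4% FBS, together with K-5 tracer and 2 μM MLN4924. After 1 h, DMSO-normalised test compound was added. One hour later, nano-BRET detection reagent was added. The BRET ratio (610/450 nm) was normalised to DMSO wells.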

KLHDC2 = target: T1, KLHDC2 (Homo sapiens, UniProt Q9Y2U9); assay: TR-FRET binding assay, KLHDC2
T1 sequence (Q9Y2U9 1-362): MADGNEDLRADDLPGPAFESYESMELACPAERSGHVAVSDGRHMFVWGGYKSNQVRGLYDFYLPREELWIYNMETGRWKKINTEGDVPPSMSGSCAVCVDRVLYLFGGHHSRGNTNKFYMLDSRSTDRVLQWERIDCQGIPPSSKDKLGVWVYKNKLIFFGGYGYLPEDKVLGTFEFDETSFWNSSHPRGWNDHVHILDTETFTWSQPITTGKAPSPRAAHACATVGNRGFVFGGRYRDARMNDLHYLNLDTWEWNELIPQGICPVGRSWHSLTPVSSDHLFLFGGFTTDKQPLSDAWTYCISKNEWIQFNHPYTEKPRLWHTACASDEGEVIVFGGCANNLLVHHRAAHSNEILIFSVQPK

MOLM-14 cells = assay: Cell proliferation assay; assay type: cell-based, human
Method in brief: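 MOLM-14 cells were plated at low density and treated in triplicate or quadruplicate with DMSO-balanced test compound, with or without MLN4924. After 72 h, CellTiter-Glo was added for 10–15 min at room temperature and luminescence was read. Signal was normalised to DMSO-only wells, or to DMSO plus MLN4924 at the matching MLN4924 concentration.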

CDK4 [2] = target: T2, CDK4 (Homo sapiens, UniProt P11802); assay: Kinase degradation by Western blotting, CDK4; assay type: cell-based; settings: MOLM-14 cells
T2 sequence (P11802 whole entry): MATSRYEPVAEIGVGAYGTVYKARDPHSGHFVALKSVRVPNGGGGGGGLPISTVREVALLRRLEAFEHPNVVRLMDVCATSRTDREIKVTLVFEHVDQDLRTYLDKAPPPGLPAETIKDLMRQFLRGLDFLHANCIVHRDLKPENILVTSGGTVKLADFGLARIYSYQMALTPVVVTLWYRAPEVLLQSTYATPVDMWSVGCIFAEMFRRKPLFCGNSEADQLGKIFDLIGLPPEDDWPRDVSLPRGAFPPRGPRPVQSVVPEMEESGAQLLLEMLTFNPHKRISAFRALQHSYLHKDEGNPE
Method in brief: (§1)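 MOLM-14 cells (RPMI-1640, 10% FBS, 37°C, 5% CO2) were exposed to test compound for 24 h. Cells were washed in PBS, lysed with protease inhibitors, and equal protein was boiled in SDS sample buffer. Blots were blocked for at least 1 h in TBST/5% milk, then probed with kinase antibodies at 1:1,000 and HRP secondaries at 1:10,000. DC50 was taken from quantitative Western blotting.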

CDK6 = CDK6 (Homo sapiens, UniProt Q00534); assay: Kinase degradation by Western blotting, CDK6; assay type: cell-based; settings: read-out: DC50 CDK6, MOLM-14 cells, 24 hours
Chain of CDK6 (Q00534 whole entry): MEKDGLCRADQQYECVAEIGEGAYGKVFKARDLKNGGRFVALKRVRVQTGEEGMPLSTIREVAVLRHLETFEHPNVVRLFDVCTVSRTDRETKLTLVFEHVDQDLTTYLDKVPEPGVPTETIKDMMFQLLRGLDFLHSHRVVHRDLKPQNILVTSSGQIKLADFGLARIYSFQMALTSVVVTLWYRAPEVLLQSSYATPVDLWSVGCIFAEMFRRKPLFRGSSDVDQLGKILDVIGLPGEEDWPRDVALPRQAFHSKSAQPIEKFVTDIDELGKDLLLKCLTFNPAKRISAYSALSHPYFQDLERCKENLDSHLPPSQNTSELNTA
Method in brief: as §1

WEE1 = WEE1 (Homo sapiens, UniProt P30291); assay: Kinase degradation by Western blotting, WEE1; assay type: cell-based; settings: MOLM-14 cells
Chain of WEE1 (P30291 whole entry): as the sequence (P30291 whole entry, the tested form may be a part) above
Method in brief: as §1

NEK9 = target: T3, NEK9 (Homo sapiens, UniProt Q8TD19); assay: Kinase degradation by Western blotting, NEK9; assay type: cell-based; settings: read-out: DC50 NEK9, MOLM-14 cells, 24 hours
T3 sequence (Q8TD19 1-979): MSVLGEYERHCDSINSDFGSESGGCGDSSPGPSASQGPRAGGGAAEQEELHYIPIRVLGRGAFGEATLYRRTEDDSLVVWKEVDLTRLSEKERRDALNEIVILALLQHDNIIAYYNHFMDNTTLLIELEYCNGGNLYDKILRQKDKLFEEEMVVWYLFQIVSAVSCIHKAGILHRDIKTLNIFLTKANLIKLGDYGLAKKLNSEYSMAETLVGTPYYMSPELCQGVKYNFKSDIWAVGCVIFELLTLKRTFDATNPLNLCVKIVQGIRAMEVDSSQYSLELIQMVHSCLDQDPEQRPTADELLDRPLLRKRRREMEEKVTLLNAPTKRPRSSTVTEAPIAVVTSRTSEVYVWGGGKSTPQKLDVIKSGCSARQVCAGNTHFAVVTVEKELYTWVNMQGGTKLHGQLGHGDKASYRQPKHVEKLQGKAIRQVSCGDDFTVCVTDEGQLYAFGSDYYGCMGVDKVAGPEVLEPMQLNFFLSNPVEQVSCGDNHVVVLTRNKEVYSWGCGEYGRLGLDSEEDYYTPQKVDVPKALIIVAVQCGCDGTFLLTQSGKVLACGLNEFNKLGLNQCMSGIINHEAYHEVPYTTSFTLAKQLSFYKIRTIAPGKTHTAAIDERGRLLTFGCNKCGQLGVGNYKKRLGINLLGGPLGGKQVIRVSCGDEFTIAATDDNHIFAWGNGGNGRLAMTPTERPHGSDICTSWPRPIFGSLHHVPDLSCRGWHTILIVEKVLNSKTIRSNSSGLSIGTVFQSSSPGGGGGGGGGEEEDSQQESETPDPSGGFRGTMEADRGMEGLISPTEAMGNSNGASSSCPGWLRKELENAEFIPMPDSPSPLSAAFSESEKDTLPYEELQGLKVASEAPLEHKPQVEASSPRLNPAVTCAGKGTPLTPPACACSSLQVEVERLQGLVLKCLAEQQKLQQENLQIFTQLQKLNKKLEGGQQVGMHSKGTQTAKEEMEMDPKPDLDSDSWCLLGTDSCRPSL
Method in brief: as §1

FAK = FAK (Homo sapiens, UniProt Q05397); assay: Kinase degradation by Western blotting, FAK; assay type: cell-based; settings: read-out: DC50 FAK, MOLM-14 cells, 24 hours
Chain of FAK (Q05397 whole entry): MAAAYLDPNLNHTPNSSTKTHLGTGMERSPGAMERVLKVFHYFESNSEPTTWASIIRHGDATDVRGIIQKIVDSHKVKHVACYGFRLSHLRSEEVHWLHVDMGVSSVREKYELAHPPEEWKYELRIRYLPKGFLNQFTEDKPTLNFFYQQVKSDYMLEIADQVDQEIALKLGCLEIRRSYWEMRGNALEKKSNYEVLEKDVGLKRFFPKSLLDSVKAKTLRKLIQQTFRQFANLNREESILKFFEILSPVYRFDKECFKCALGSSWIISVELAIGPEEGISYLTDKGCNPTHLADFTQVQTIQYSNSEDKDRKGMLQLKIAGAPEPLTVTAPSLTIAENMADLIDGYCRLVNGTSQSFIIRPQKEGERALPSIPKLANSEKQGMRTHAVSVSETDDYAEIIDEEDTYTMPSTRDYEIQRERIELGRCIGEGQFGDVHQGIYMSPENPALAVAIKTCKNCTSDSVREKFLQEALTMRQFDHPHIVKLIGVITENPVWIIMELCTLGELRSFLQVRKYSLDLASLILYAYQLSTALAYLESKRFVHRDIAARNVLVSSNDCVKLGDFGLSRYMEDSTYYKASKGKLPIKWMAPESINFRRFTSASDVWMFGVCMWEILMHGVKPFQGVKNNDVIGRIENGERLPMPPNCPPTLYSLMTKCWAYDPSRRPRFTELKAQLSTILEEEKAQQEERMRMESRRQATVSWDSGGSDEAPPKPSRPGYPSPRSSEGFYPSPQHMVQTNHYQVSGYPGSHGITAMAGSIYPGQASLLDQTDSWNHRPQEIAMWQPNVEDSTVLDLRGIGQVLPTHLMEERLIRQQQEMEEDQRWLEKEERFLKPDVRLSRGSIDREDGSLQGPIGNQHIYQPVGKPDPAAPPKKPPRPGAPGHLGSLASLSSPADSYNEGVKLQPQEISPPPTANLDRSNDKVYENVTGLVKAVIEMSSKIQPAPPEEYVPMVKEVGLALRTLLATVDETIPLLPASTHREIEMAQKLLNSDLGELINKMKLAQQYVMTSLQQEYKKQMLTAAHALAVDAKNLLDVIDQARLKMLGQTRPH
Method in brief: as §1

CDK4 [3] = target: T2, CDK4; assay: HiBiT degradation assay, CDK4; assay type: cell-based
Method in brief: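 MOLM-14 cells were lentivirally transduced with HiBiT-tagged kinase (GSGS linker, EF1a promoter) and pooled after 1 μg/ml puromycin selection. Cells were pretreated for 2 h with 1 μM MLN4924, then treated with test compound for 6 h in triplicate or quadruplicate. Lytic HiBiT luminescence was normalised to the matching CellTiter-Glo viability signal and to DMSO for each treatment.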

[4] = target: WEE1 kinase domain (residues 290-576) (Homo sapiens, UniProt P30291); assay: HiBiT degradation assay, WEE1 kinase domain; assay type: cell-based
Chain of WEE1 kinase domain (residues 290-576) (P30291 290-576): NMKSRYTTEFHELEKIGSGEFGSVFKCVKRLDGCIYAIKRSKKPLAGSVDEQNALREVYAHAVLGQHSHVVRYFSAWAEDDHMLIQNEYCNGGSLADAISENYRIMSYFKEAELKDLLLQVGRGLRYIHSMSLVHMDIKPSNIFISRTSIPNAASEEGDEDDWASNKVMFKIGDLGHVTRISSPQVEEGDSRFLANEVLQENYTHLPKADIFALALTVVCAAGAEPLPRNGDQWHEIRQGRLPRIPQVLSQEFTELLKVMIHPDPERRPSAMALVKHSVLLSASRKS
Method in brief: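 Pooled selected cells, checked for kinase expression by lytic HiBiT, grown with 10% FBS and 1% penicillin-streptomycin at 37°C, 5% CO2. Cells were dispensed and treated in triplicate or quadruplicate with DMSO balanced, then lysed for HiBiT luminescence after 6 h. For the MLN4924 arm, cells were pretreated 2 h with 1 μM MLN4924. HiBiT signal was normalized to CellTiter-Glo viability per matching condition and to DMSO.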

[5] = test system: NEK9, FAK, CDK4, CDK6, and WEE1; assay: Kinase degradation by Western blotting, MOLM-14 cells; assay type: cell-based, human; settings: 24 hours; for kinase degradation activity compared between compounds: Western blot, DB0614 comparison at 1 μM
KLHDC2-WEE1 = KLHDC2-WEE1 (Homo sapiens, UniProt P30291+Q9Y2U9); assay: GST pulldown assay with purified KLHDC2 and WEE1 proteins; assay type: binding
Chain of KLHDC2-WEE1 (P30291 299-569 limits assumed, one chain of several): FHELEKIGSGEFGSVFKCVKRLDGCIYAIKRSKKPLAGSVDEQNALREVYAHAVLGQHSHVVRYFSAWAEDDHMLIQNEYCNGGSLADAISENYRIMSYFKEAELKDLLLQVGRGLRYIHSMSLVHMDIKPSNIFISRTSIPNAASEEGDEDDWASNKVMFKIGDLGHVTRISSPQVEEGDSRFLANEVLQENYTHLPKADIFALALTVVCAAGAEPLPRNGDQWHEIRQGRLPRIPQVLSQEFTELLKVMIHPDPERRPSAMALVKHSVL
Method in brief: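 Purified proteins were His6-GST-KLHDC2 (propeller domain, residues 1-362, lacking the autoinhibitory C-terminus; E. coli-expressed) and the WEE1 kinase domain with its tag removed by TEV. They were incubated with DMSO or test compound for 1 h on ice in 20 mM Tris-HCl pH 8.5, 150 mM NaCl, 1 mM TCEP, 0.05% NP-40 substitute. Glutathione-agarose was added for 1 h at 4°C, followed by three washes. Bound material was analysed by SDS-PAGE.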

WEE1 and CDK4 RNA = assay: RT-PCR of WEE1 and CDK4 RNA; assay type: cell-based, human; settings: MOLM-14 cells, 1 μM, 24 hours
WEE1 and CDK4 = assay: Kinase degradation by Western blotting in a panel of cancer cell lines; assay type: cell-based, human; settings: 1 μM
Method in brief: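 Cancer cell lines were grown in RPMI-1640 (MOLM-14, MV-4-11, MOLT-4, DLD1, K562, SW480, MDA-MB-231, MCF7), EMEM (Detroit 551) or DMEM (GIST-T1, Hs27), each with 10% FBS and 1% pen-strep at 37°C, 5% CO2. Cells were treated with test compound, washed in PBS and lysed with protease inhibitors. Equal protein was blotted; membranes were blocked in TBST/5% milk, then probed with primaries at 1:1,000 and HRP secondaries at 1:10,000.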

[6] = cited from earlier work
[7] = target: T4, His6-GST-KLHDC2 (residues 1-362, propellor domain, lacking the autoinhibitory C-terminus) (UniProt Q9Y2U9 1-362); assay: AlphaScreen or HTRF
T4 sequence (looked up): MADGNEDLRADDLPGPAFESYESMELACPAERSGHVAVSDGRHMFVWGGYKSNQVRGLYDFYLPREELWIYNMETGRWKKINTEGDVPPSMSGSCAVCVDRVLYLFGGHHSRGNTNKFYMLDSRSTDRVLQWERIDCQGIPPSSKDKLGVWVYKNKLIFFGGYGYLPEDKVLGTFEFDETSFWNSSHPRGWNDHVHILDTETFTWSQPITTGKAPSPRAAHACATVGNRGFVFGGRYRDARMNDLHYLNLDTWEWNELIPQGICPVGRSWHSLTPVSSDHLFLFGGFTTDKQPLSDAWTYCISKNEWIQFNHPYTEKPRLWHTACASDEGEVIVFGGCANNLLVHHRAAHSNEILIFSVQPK

[8] = 1 μM MLN4924 two hours, then six-hour experiment

WEE1 target engagement (in words) ([1]; YHJ1039 versus AZD1775): comparable
Molecule: C=CCn1c(=O)c2cnc(Nc3ccc(N4CCN(C)CC4)cc3)nc2n1-c1cccc(C(C)(C)O)n1 [AZD1775, reference compound]

Molecule: KYH1872 (26): two-PEG linker connects YHJ1039 with a seven amino acid SelK peptide (PPPMAGG) ({YHJ1039-two‑PEG linker}-PPPMAGG; reading uncertain)
KLHDC2 binding (in words) (KLHDC2; biochemical binding assay, limit of detection ~2 nM): binds to the KLHDC2 protein; also recorded: tighter than the limit of detection
effect on cell proliferation with MLN4924 co-treatment (MOLM-14 cells; co-treatment with increasing concentrations of MLN4924): blunted the negative effect
EC50 (MOLM-14 cells; read-out: Cell viability (EC50), MOLM-14 cells, 72 hours after treatment): 1060 nM
DC50 (CDK4 [2]; read-out: DC50 CDK4, Western blotting, 24 hours): 457 nM
time at which CDK4 degradation was observable (CDK4 [2]; time course Western blot): 12 h
DC50 (CDK6): 1070 nM
DC50 (WEE1; read-out: DC50 WEE1, Western blotting, 24 hours): 302 nM
time at which WEE1 degradation was observable (WEE1; time course Western blot): 12 h
DC50 (NEK9): 1000 nM
DC50 (FAK): 933 nM
CDK4 degradation after MLN4924 pretreatment (HiBiT) (CDK4 [3]; [8]): prevented WEE1 and CDK4 degradation
Dmax CDK4 (HiBiT) (CDK4 [3]; maximum total fraction of the target degraded, given as a fraction, MOLM-14 cells, six hours): 0.32
WEE1 degradation after MLN4924 pretreatment (HiBiT) [4, 8]: prevented WEE1 and CDK4 degradation
DC50 WEE1-KD (HiBiT) ([4]; MOLM-14 cells, six hours, n.d. = not determined (no degradation)): 1,290 nM
kinase degradation (Western blot, in words) ([5]; KYH1872 at 1 and 10 μM): induced the degradation
kinase degradation activity compared between compounds [5]: slightly improved degradation activity when compared with KYH1886 (25)
induced KLHDC2-WEE1 binding (KLHDC2-WEE1): can induce between KLHDC2-WEE1 binding
WEE1 and CDK4 RNA levels (WEE1 and CDK4 RNA): not changed
WEE1 engagement, fold less efficient than ZNL-02-096 ([1]; MLN4924 pretreated): ~ 300 fold
WEE1 and CDK4 degradation in MOLM-14 and MV4-11 cells (WEE1 and CDK4): displayed WEE1 and CDK4 degradation

Molecule: KYH2011 (27): identical to KYH1872 (26) except reversed methionine stereocenter, PPP(D-Met)AGG ({YHJ1039-PEG2′}-PPP[dM]AGG; reading uncertain; also: printed as PPP(D-Met)AGG)
Kd (KLHDC2; read-out: KLHDC2 binding (KD), TR-FRET, FITC-PPPMAGG probe, His6-GST-KLHDC2): 155 nM
inhibition of cell proliferation (in words) (MOLM-14 cells; MOLM-14 cells, 72 hours): did not cause kinase degradation or inhibit cell proliferation

Molecule: CS(=O)(=O)Nc1cccc(-c2csc3cnc(Nc4ccc(N5CCN(CCCCCOc6cccc7c6C(=O)N(C6CCC(=O)NC6=O)C7=O)CC5)cc4)nc23)c1 (centres unmarked) [DB0614, reference compound]
kinase degradation activity compared between compounds [5]: more effective kinase degrader than KYH1872 (26)
cytotoxicity [6]: cytotoxic

Kd [7]: < 2 nM
Molecule: {YHJ1039-two‑PEG linker}-PPPMAGG (reading uncertain) [KYH1872 (26)]
